Source: PubChem
This is a sample that favours compounds with a hit; in the whole collection about 3.1% have one here.
A1 inh: inhibitors of the anti-apoptotic protein A1, read as caspase activation; AID 2462; 0.066% of 330,000 active; caspase activation, % (test concentration not listed); MEF A1-2A-BIM cells, Caspase-Glo 3/7 luminescence, 3 h; percent of clofoctol response, vehicle zero;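 active = over half of replicate activation scores above 10%, or exactly half above 10 with the replicate mean above 10; inconclusive = replicate mean below 10 yet half the replicates above 10; inactive = over half of replicates below 10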
T cruzi repl: blocks replication of Trypanosoma cruzi. inhibition, % (concentration not given with the values). 1.4% of 300,000 active. T. cruzi beta-gal in NIH3T3, luminescence, 90 h;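 active = mean inhibition across valid replicates above about 55%, limit read from the data; inconclusive = mean below that limit but half or more replicates reach it; inactive = mean below it, under half of replicates reach it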;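 note: signal also drops with host cell toxicity which is not excluded here; higher percent means less beta-gal luminescence so fewer parasites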
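Incubation – ≥90 h infection period, 3 h prior cell attachment · System – NIH/3T3 fibroblasts plus reporter T. cruzi · Doses – compound pinned at 50 nL/well, DMSO · Read-out basis – percent inhibition of parasite-derived β-gal signal · Signal – luminescent β-galactosidase signal after 60 min lysis · Also added – 5000 T. cruzi trypomastigotes/well · Medium – Low-serum DMEM with 2% FBS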
Beta apoptosis: beta cell apoptosis inhibition. INS-1E cytokine-induced death, ATP luminescence, 48 h; percent of positive-control rescue, neutral wells zero. protection from apoptosis, % (no concentration beside the values). 0.8% of 300,000 active;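 active = Every replicate reaches about 75%, or at least half do and their mean reaches it too, limit read from the data; inconclusive = At least half of replicates reach the limit but their mean does not; inactive = Under half of replicates reach the limit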;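 note: higher means more ATP so stronger rescue from cytokine killing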
Calb FLC: C. albicans growth modulation with fluconazole | 0.57% of 300,000 active | C. albicans CaCi-2 + fluconazole, Alamar Blue growth, 48 h | AID 1979 | growth inhibition, % (test concentration not listed);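 active = growth inhibition above about 58% in most replicates, limit read from the data, passing the limit was not always enough; inconclusive = exactly half the replicates above a set limit; inactive = most replicates below a set limit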;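 note: all wells also contain fluconazole at 8 µg/ml as a sub-toxic cotreatment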
TAG inh: inhibitors of triacylglycerol accumulation | H9c2 cells, Nile Red lipid (TAG) fluorescence; cells loaded with 200 µM oleic acid | inhibition, % at 12.5 µM | 0.66% of 230,000 active;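 active = pattern-corrected inhibition of lipid staining of at least 50% with the nuclear-stain viability signal not falling by more than 50%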
CSC inhib: blocks cancer stem cells | AID 2717 | inhibition, % at 7.5 µM | 1.1% of 300,000 active | cancer stem cell-like cells viability, luminescence; in the data active = inhibition above about 75%; inconclusive = no clear call, values can overlap the other calls; tested in HMLE shEcad cells
Numbers stand for hits; – = inactive; ? = inconclusive; · = no result given.

SMILES | A1 inh | T cruzi repl | Beta apoptosis | Calb FLC | TAG inh | CSC inhib
O=C(CCN1C(=O)/C(=C/c2ccccc2)SC1=S)NCCCN1CCOCC1 | – | 54.8 | – | – | · | –
Clc1ccc2c(c1)C(c1cccs1)=NNC(c1cccnc1)=N2 | – | – | – | 90 | · | –
Fc1ccc(N/N=C/c2ccc(N3CCOCC3)cc2)c(F)c1 | – | 65 | – | – | – | –
O=[N+]([O-])c1ccc(C2CCCC/C2=N/OCc2ccc(F)cc2)c([N+](=O)[O-])c1 (stereo unspecified) | – | 61 | – | 115 | · | –
COc1ccc(NC(=O)c2oc3ccccc3c2C)cn1 | – | – | – | – | – | –
COc1ccccc1N(CCC#N)C(=O)COC(=O)CCC(=O)c1ccc(F)cc1 | – | · | – | · | – | ·
O=C(CS(=O)(=O)c1ccc2ccccc2c1)N1CCCCCC1 | – | – | – | – | – | –
CN(C)CCCNC(=O)C[C@H]1C[C@H](C(=O)N2CCOCC2)[C@@]2(CCC3CCCC3)c3[nH]c4cc(-c5ccco5)ccc4c3CCN2C1=O | · | · | · | · | 60 | ·
CCOc1ccc(-c2csc(/C(C#N)=C\c3ccc(O)c([N+](=O)[O-])c3)n2)cc1 | – | – | – | – | · | 108.3
CN1/C(=C\C(=S)NC(=O)c2ccccc2Cl)C(C)(C)c2ccccc21 | – | – | 100 | – | – | –
NC(=S)N/N=C/c1ccc(-c2ccc(Cl)c(Cl)c2)o1 | – | 60 | – | – | – | –
COc1ccccc1N(CC(O)Cn1c2ccccc2c2ccccc21)S(=O)(=O)c1ccccc1 (stereo unspecified) | – | 62.5 | – | – | – | –
N#Cc1ccc(-c2csc(NNC(=O)c3ccccc3)n2)cc1 | – | · | 79.0 | – | – | –
Cc1ccc(OCCN2CCN(CC(O)Cn3c4ccccc4c4ccccc43)CC2)cc1 (stereo unspecified) | – | – | – | – | · | 89.6
CN(C)c1ccc(-c2noc(C3CCN(S(=O)(=O)c4cccc(Cl)c4)CC3)n2)cc1 | – | · | · | – | · | –
CC(=O)Nc1ccc(NC(=O)C(C)OC(=O)CSc2ccc(Br)cc2C)cc1 (stereo unspecified) | – | – | – | – | – | –
Cc1ccc(S(=O)(=O)c2ccccc2)cc1S | – | 62 | – | – | · | –
c1cc(CNc2ccc3c(c2)OCO3)ccn1 | – | – | – | – | – | ·
Cc1ccc(NS(=O)(=O)c2ccc(N3CCN(c4ccc(O)cc4)CC3)c([N+](=O)[O-])c2)c(C)c1 | – | – | – | – | · | 83.1
COCCOC(=O)c1[nH]c2c(c1C)C(=O)CC(c1ccco1)C2 (stereo unspecified) | – | – | – | – | 59.6 | –
CCCCNc1c(-c2ccc(OC)c(Sc3ccc(OC)cc3)c2)nc2cnccn12 | – | · | – | · | – | ·
CC(Nc1nc(-c2cccnc2)nc2ccccc12)c1ccccc1 (stereo unspecified) | · | · | · | · | – | ·
CC1(C(=O)NS(=O)(=O)c2ccccc2Cl)CCN1C(=O)Cc1cc(F)ccc1F (stereo unspecified) | · | · | · | · | – | ·
O=C(NCCc1ccccc1O)c1cc2c(cc1[N+](=O)[O-])OCO2 | · | · | · | · | – | ·
CC1(C)CC(Nc2ccc(Nc3ccccc3)cc2)CC(C)(C)N1 | – | 65 | – | – | · | –
SMILES | A1 inh | T cruzi repl | Beta apoptosis | Calb FLC | TAG inh | CSC inhib
Oc1ccc(C2=NNC(c3ccc(O)cc3)=NN2)cc1 | – | – | – | 93.9 | · | –
Cc1cc(C)nc(NC(=O)c2ccc([N+](=O)[O-])o2)n1 | – | – | – | – | · | –
O=C(O)/C=C/c1ccc(S(=O)(=O)Nc2ccc(C(=O)NCC(=O)O)cc2)cc1 | – | – | – | 50.2 | – | –
COc1ccc(N2CC(C(=O)NCc3ccccc3)CC2=O)cc1 (stereo unspecified) | – | – | – | – | – | –
COc1ccc(C(=O)OC2CCN(C)CC2)cc1 | – | 55 | – | – | – | –
CCc1nnc(NC(=O)CSc2ncc(-c3ccccc3)n2C)s1 | – | – | – | 86.4 | – | ·
Cc1cc(C)c(-c2cc(NC(=O)COC(=O)c3ccc(C#N)cc3)n(-c3ccccc3)n2)cc1C | – | – | – | 77 | · | –
Cc1ccc(S(=O)(=O)c2nnn3c2nc(N2CCOCC2)c2ccccc23)cc1 | – | – | – | – | · | –
Oc1ccccc1/C=N/Nc1nc2ccccc2o1 | – | 56 | 98 | – | 63 | ?
CN(CCC#N)C(=O)c1cc2c(Cl)nc3ccccc3c2s1 | – | – | – | – | · | –
CCCC(c1nnnn1CS(=O)(=O)c1ccc(C)cc1)N1CCN(c2ccccc2)CC1 (stereo unspecified) | – | – | · | – | – | –
COc1cccc(/C=C2\SC(=O)N(CCC(=O)NCCCn3ccnc3)C2=O)c1 | – | – | – | – | · | –
COc1ccc(-n2nc(C(=O)NCC(=O)NCCC3=CCCCC3)c3ccccc3c2=O)c(OC)c1 | – | – | – | 97 | · | –
O=C(CN1C(=O)NC(c2ccccc2)(c2ccccc2)C1=O)NC1CCCCC1 | · | · | · | · | – | ·
COc1ccc(-c2cc(=O)n(-c3ccc([N+](=O)[O-])cc3)[nH]2)cc1 | – | – | – | – | · | 126
Cc1cc(C(O)c2ncc(-c3ccccc3F)[nH]2)ccc1F (stereo unspecified) | · | · | · | · | – | ·
COc1cc(CN2CCN(c3cccc(Cl)c3)CC2)cc(OC)c1OC | – | – | – | – | · | 93
CC(=O)O/N=C1\C(=O)N(Cc2ccc(C)cc2)c2ccccc21 | · | · | · | · | – | ·
O=C(Nc1cccnc1)c1cc(-c2cccc(Br)c2)nc2ccccc12 | – | – | – | – | – | –
Cc1ccc(N/N=C/c2ccncc2)cc1 | – | – | – | 100 | · | 79
CCn1c(SCC(=O)Nc2ccc3c(c2)OCCO3)nnc1C1CC1 | – | – | – | – | · | –
CCCCCCCNC(=O)C1(CC2CC(c3cccc(Br)c3)=NO2)CCN(C(=O)c2ccccc2)CC1 (stereo unspecified) | – | 61 | – | – | – | –
O=C1c2cccc3c([N+](=O)[O-])ccc(c23)C(=O)N1Cc1cccnc1 | · | 85 | · | ? | – | ·
CCN(CC)S(=O)(=O)c1cccc(-c2nnc(SCc3nc4ccccc4s3)o2)c1 | – | – | – | – | – | –
COc1ccc(CCNC(=S)NCc2ccc(Cl)c(Cl)c2)cc1OC | – | 60 | – | – | – | –
O=C(COc1ccc(Cl)cc1Cl)N/N=C/c1ccc[nH]1 | – | – | – | – | · | 79
COCCN=c1scc(-c2ccco2)n1/N=C/c1ccc(O)c(O)c1O | – | · | – | · | – | –
